The record followed here is ChEMBL document CHEMBL1127554, “Design, synthesis, and study of 9-substituted ellipticine and 2-methylellipticinium analogues as potential CNS-selective antitumor agents” (1994).

Experiment [1] concerns Tumor Cell line. The experiment can be described thus: GI50 was given in vitro as +50% percent growth (PG), measured as concentration of compound required to inhibit disease oriented human tumor cell line panels; Value ranges from 1.55-16.6. The format is functional. The method in brief: (§1)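 Human tumour cell line panel; percent growth plotted against log drug concentration to give dose-response curves. GI50 is the concentration giving PG +50%, and TGI the concentration giving PG 0%. Values are mean inhibitory concentrations over the entire panel. PG values at either limit (> or <) are included in the mean.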

The nature of experiment [2]: TGI was measured in vitro as the ratio of the mean activity for all non-CNS tumor cell lines over the mean activity of the CNS tumor subpanel (eight cell lines). The format is functional. The method in brief:
(§2)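 Ratio of the mean activity (μM) over all non-CNS tumour cell lines (ca. 40-50 lines) to the mean activity (μM) of the CNS subpanel (eight lines). Activity was taken from PG vs log concentration curves: GI50 at PG +50%, TGI at PG 0%.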

A short description of experiment [3]: GI50 was measured in vitro as the ratio of the mean activity for all non-CNS tumor cell lines over the mean activity of the CNS tumor subpanel (eight cell lines). The format is functional. The method in brief: as §2
The test system of experiment [4] is Tumor Cell line. As to the kind of experiment: TGI was given in vitro as 0% percent growth (PG), measured as concentration of compound required to inhibit disease oriented human tumor cell line panels; Value ranges from 2.75-41.69. The format is functional. The method in brief:
as §1

Experiment [5] can be described thus: LC50 was measured in vitro as the ratio of the mean activity for all non-CNS tumor cell lines over the mean activity of the CNS tumor subpanel (eight cell lines). The format is functional. The method in brief:
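Same PG dose-response panel. LC50 (μM) is averaged separately over the non-CNS lines (ca. 40-50 lines) and the CNS subpanel (eight lines). The ratio is the non-CNS mean divided by the CNS mean.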

Experiment [6] relates to Tumor Cell line. The experiment can be described thus: LC50 was given in vitro as -50% percent growth (PG), measured as concentration of compound required to inhibit disease oriented human tumor cell line panels; Value ranges from 5.75->100. The format is functional. Particulars: read-out: LC50 (the source's name). The method in brief:
(§3)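 Human tumor cell line panel tested in vitro. Percent growth (PG) plotted against log drug concentration to give dose-response curves. LC50 is the concentration where PG equals -50%; GI50 and TGI are taken at +50% and 0%. Values are means across the full panel, with values beyond the tested limits (> or <) included in the mean.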

Experiment [7] concerns Tumor Cell line. As to the kind of experiment: GI50 was measured In vitro as the ratio of the mean activity for all non-CNS tumor cell lines over the mean activity of the CNS tumor subpanel (eight cell lines). The format is functional, Homo sapiens. The method in brief: as §2
Experiment [8] deals with Tumor Cell line. As to the kind of experiment: TGI was measured In vitro as the ratio of the mean activity for all non-CNS tumor cell lines over the mean activity of the CNS tumor subpanel (eight cell lines). The format is functional, Homo sapiens. The method in brief:
as §2

The subject of experiment [9] is Tumor Cell line. As to the kind of experiment: GI50 was given In vitro as +50% percent growth (PG), measured as concentration of compound required to inhibit disease oriented human tumor cell line panels; Value ranges from 0.22-52.48. The format is functional. The method in brief: as §1
Experiment [10] concerns Tumor Cell line. The experiment can be described thus: LC50 was given In vitro as -50% percent growth (PG), measured as concentration of compound required to inhibit disease oriented human tumor cell line panels. The format is functional. The note with it: read-out: LC50 (the source's name). The method in brief: as §3
Experiment [11] concerns Tumor Cell line. As to the kind of experiment: GI50 was given In vitro as +50% percent growth (PG), measured as concentration of compound required to inhibit disease oriented human tumor cell line panels; Value ranges from 0.43->100. The format is functional.
Experiment [12] relates to Tumor Cell line. As to the kind of experiment: LC50 was given In vitro as -50% percent growth (PG), measured as concentration of compound required to inhibit disease oriented human tumor cell line panels; Value ranges from 7.94->100. The format is functional. Particulars: read-out: LC50 (the source's name).
Experiment [13] concerns Tumor Cell line. The experiment can be described thus: TGI was given In vitro as 0% percent growth (PG), measured as concentration of compound required to inhibit disease oriented human tumor cell line panels; Value ranges from 3.47->100. The format is functional.
For experiment [14], the system named is Tumor Cell line. As to the kind of experiment: LC50 was given In vitro as -50% percent growth (PG), measured as concentration of compound required to inhibit disease oriented human tumor cell line panels; Value ranges from 5.25->100. The format is functional. Particulars: read-out: LC50 (the source's name). The method in brief: as §3
Experiment [15] has as its system Tumor Cell line. As to the kind of experiment: TGI was given In vitro as 0% percent growth (PG), measured as concentration of compound required to inhibit disease oriented human tumor cell line panels; Value ranges from 0.06->100. The format is functional.
Experiment [16] has as its system Tumor Cell line. The experiment can be described thus: GI50 was given In vitro as +50% percent growth (PG), measured as concentration of compound required to inhibit disease oriented human tumor cell line panels;Value ranges from 0.06->100. The format is functional.
Experiment [17] concerns Tumor Cell line. The experiment can be described thus: LC50 was given in vitro as -50% percent growth (PG), measured as concentration of compound required to inhibit disease oriented human tumor cell line panels; Value ranges from 5.50->100. The format is functional. The note with it: read-out: LC50 (the source's name). The method in brief:
as §3

In experiment [18] the test system is Tumor Cell line. The experiment can be described thus: TGI was given in vitro as 0% percent growth (PG), measured as concentration of compound required to inhibit disease oriented human tumor cell line panels; Value ranges from 2.95-54.95. The format is functional. The method in brief:
as §1

For experiment [19], the system named is Tumor Cell line. As to the kind of experiment: GI50 was given in vitro as +50% percent growth (PG), measured as concentration of compound required to inhibit disease oriented human tumor cell line panels; Value ranges from 1.58-11.22. The format is functional. The method in brief: as §1
The test system of experiment [20] is Tumor Cell line. As to the kind of experiment: GI50 was given In vitro as +50% percent growth (PG), measured as concentration of compound required to inhibit disease oriented human tumor cell line panels. The format is functional. The method in brief: as §1
The subject of experiment [21] is Tumor Cell line. As to the kind of experiment: TGI was given In vitro as 0% percent growth (PG), measured as concentration of compound required to inhibit disease oriented human tumor cell line panels. The format is functional. The method in brief: as §1
Experiment [22] concerns Tumor Cell line. The experiment can be described thus: TGI was given In vitro as 0% percent growth (PG), measured as concentration of compound required to inhibit disease oriented human tumor cell line panels; Value ranges from 3.24-37.15. The format is functional. The method in brief:
as §1

Experiment [23] has as its system Tumor Cell line. The experiment can be described thus: LC50 was given In vitro as -50% percent growth (PG), measured as concentration of compound required to inhibit disease oriented human tumor cell line panels; Value ranges from 8.13->76. The format is functional. The note with it: read-out: LC50 (the source's name). The method in brief: as §3
Experiment [24] deals with Tumor Cell line. The experiment can be described thus: GI50 was given In vitro as +50% percent growth (PG), measured as concentration of compound required to inhibit disease oriented human tumor cell line panels; Value ranges from 1.38-15.14. The format is functional. The method in brief: as §1
Experiment [25] concerns Tumor Cell line. As to the kind of experiment: GI50 was given In vitro as +50% percent growth (PG), measured as concentration of compound required to inhibit disease oriented human tumor cell line panels; Value ranges from 0.060->100. The format is functional.
The test system of experiment [26] is Tumor Cell line. As to the kind of experiment: TGI was given In vitro as 0% percent growth (PG), measured as concentration of compound required to inhibit disease oriented human tumor cell line panels; Value ranges from 0.68->100. The format is functional. The method in brief:
as §1

In experiment [27] the test system is Tumor Cell line. As to the kind of experiment: LC50 was given In vitro as -50% percent growth (PG), measured as concentration of compound required to inhibit disease oriented human tumor cell line panels; Value ranges from 3.02->100. The note with it: read-out: LC50 (the source's name). The format is functional.
Experiment [28] relates to Tumor Cell line. The experiment can be described thus: LC50 was given In vitro as -50% percent growth (PG), measured as concentration of compound required to inhibit disease oriented human tumor cell line panels; Value ranges from 5.6->100. The note with it: read-out: LC50 (the source's name). The format is functional.
For experiment [29], the system named is Tumor Cell line. As to the kind of experiment: GI50 was given In vitro as +50% percent growth (PG), measured as concentration of compound required to inhibit disease oriented human tumor cell line panels; Value ranges from 0.19->100. The format is functional.
The test system of experiment [30] is Tumor Cell line. As to the kind of experiment: TGI was given In vitro as 0% percent growth (PG), measured as concentration of compound required to inhibit disease oriented human tumor cell line panels; Value ranges from 0.65->100. The format is functional.

`Cc1c2ccncc2c(C)c2c1[nH]c1ccc(Oc3ccccc3)cc12`: the GI50 (as a rule, the concentration giving 50% growth inhibition) in experiment [1] was found to be 2.63 µM. Also, the TGI ratio in [2] stood at 0.81. Further, the GI50 ratio in experiment [3] stood at 0.82. Total growth inhibition in [4] (TGI) required 6.03 µM. Besides, in [5], the LC50 ratio was 0.88 µM. Moreover, the CC50 in experiment [6] is over 19.5 µM.

`CC(=O)[O-].Cc1c2cc[n+](C)cc2c(C)c2c1[nH]c1ccc(OCC(F)(F)F)cc12`: in [7], the GI50 ratio is 12.9. For the same molecule, in [8], the TGI ratio is 13.7. The molecule also had a GI50 in [9] of 3.47 µM. Further, in [10], the CC50 was over 100 µM.

In experiment [11], `CC(=O)[O-].Cc1c2cc[n+](C)cc2c(C)c2c1[nH]c1ccc(OC(C)C)cc12` returned a GI50 of over 3.8 µM. Also, in experiment [12], the CC50 is over 66.1 µM. In addition, in experiment [7], the GI50 ratio was found to be 2.99. Besides, the TGI (usually the concentration giving total growth inhibition) in experiment [13] is over 23.4 µM. For the same molecule, the TGI ratio in experiment [8] turned out to be 2.09.

Regarding `Cc1c2cc[n+](C)cc2c(C)c2c1[nH]c1ccc(OC(C)C)cc12.[I-]`, in experiment [14], the CC50 was over 58.9 µM. Besides, in experiment [15], the concentration for total growth inhibition (TGI) was over 13.2 µM. Also, in experiment [7], the GI50 ratio was 8.35. For the same molecule, the GI50 in [16] is over 1.62 µM. In addition, in [8], the TGI ratio came out at 6.49.

Regarding `Cc1c2ccncc2c(C)c2c1[nH]c1ccc(OC(C)(C)C)cc12`, in experiment [17], the CC50 is over 32.4 µM. Moreover, the TGI ratio in [2] is 1.17. Also, the GI50 ratio in experiment [3] stood at 1.1. Besides, in [5], the LC50 ratio came out at 0.98 µM. In experiment [18], this molecule came in with a TGI of 7.24 µM. The molecule further displayed a GI50 in experiment [19] of 2.57 µM.

In experiment [20], `CC(=O)[O-].Cc1c2cc[n+](C)cc2c(C)c2c1[nH]c1ccc(OC(C)(C)C)cc12` showed a concentration for 50% growth inhibition (GI50) of over 100 µM. Also, in [7], the GI50 ratio came to 1. Also, the TGI in [21] is over 100 µM. Moreover, in experiment [8], the TGI ratio was found to be 1. The CC50 in experiment [10] was over 100 µM.

For `Cc1c2ccncc2c(C)c2c1[nH]c1ccc(O)c(OCC(F)(F)F)c12`, the TGI in experiment [22] was 15.8 µM. Also, in experiment [7], the GI50 ratio was 1.07. The CC50 in experiment [23] was over 42.7 µM. Growth in [24] was halved (GI50) at 5.89 µM. Also, the TGI ratio in [8] stood at 0.98.

In experiment [25], `CCOc1ccc2[nH]c3c(C)c4cc[n+](C)cc4c(C)c3c2c1.[I-]` came in with a GI50 of over 1.17 µM. For the same molecule, the concentration for total growth inhibition (TGI) in [26] was over 12 µM. Further, the GI50 ratio in experiment [7] came to 7.9. Further, the CC50 in experiment [27] is over 55 µM. In [8], the TGI ratio was determined as 9.54.

Take `CC(=O)[O-].CCOc1ccc2[nH]c3c(C)c4cc[n+](C)cc4c(C)c3c2c1`: the CC50 in [28] is over 74.1 µM. For the same molecule, the GI50 in experiment [29] is over 2.34 µM. Moreover, the GI50 ratio in experiment [7] came out at 5.92. Besides, in experiment [30], the TGI is over 19.5 µM. Also, the TGI ratio in experiment [8] amounted to 7.08.
